# Screens as filed in PubChem.
# TAAR1 antag: antagonists of human TAAR1; AID 624466; CHO RD-HGA16 TAAR1, Fluo-8 calcium fluorescence, antagonist; inhibition, % at 3 µM; 360,000 tested, 1.5% active; Q96RJ0;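 active means inhibition above a per-plate cutoff, the mean inhibition of test compounds on that plate plus 3 SD, cut at about 49% in these data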;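 further: 0% = DMSO plus EC80 beta-PEA response and 100% = DMSO alone without agonist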
# Target sequence (Q96RJ0 whole entry, looked up): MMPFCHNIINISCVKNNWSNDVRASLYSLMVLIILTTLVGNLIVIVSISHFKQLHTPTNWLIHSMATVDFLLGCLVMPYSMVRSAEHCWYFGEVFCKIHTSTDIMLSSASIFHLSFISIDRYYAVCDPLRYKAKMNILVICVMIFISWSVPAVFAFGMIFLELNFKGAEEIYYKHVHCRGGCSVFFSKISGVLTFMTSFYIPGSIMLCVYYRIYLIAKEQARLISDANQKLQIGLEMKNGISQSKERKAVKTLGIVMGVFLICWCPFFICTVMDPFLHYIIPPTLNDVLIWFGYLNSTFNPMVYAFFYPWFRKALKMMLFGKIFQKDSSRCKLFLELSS
#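 System: RD-HGA16 CHO cells with stable hTAAR1 and Gα16 | Probe or stimulus: EC80 β-phenethylamine stimulus | Dosing: 3 µM, single point | Times: Dye loading 75 min at 37 °C, then 30 min room temperature | Measured by: Fluo-8 calcium-sensitive fluorescence | Read-out basis: % inhibition of agonist calcium response | Replicates: n of 1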
# CHO parental Ca: counter-screen for OX1R antagonists: effect in parental CHO cells; 330,000 tested, 0.63% active; parental CHO-K1, ATP-induced calcium, Fluo-8 fluorescence; inhibition, % at 5.6 µM;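 active means inhibition above that plate's mean sample inhibition plus 3 SD, cut at about 26% in these data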;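 further: 0% = ATP-challenged DMSO wells and 100% = DMSO wells without ATP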
#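 Test system: parental CHO cells; detection: calcium-sensitive Fluo-8 fluorescence; evaluation: percent inhibition of calcium signal; also added: ATP as calcium-mobilizing challenge; repeats: one well per compound; control set: ATP-challenged DMSO wells low, unchallenged DMSO wells high; compound: single nominal dose of 5.6 µM per compound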
# OX1R antag-1: antagonists of human orexin 1 receptor | inhibition, % at 5 µM | CHO/OX1R cells, Fluo-8 calcium fluorescence, orexin A | O43613 | 330,000 tested, 0.43% active;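 active means inhibition above its plate's threshold, mean inhibition of all tested compounds on the plate plus 3 SD, cut at about 37% in these data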;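 further: 0% = orexin A challenge wells and 100% = SB-334867-A antagonist wells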
# GPR7 antag: antagonists of human GPR7 (neuropeptides B/W receptor 1); inhibition, % at 4.4 µM; GPR7-expressing cells, fluorescence antagonist assay; P48145; 290,000 tested, 1.1% active; AID 1861; in the data active means inhibition above about 16%, passing the limit was not always enough;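 further: cells stimulated with the agonist NPW; 0% = agonist with vehicle and 100% = vehicle without agonist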
# Target sequence (P48145 whole entry, looked up): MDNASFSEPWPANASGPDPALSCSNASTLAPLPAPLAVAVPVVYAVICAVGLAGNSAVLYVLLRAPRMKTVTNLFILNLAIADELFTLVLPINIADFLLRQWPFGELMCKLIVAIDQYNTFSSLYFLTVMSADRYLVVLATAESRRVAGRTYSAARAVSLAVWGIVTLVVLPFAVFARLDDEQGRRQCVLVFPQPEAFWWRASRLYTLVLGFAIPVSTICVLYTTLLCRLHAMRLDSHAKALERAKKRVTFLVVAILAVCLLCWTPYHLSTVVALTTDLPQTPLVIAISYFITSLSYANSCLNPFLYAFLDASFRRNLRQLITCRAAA
# OX1R antag-2: antagonists of human orexin 1 receptor (OX1R) | inhibition, % at 6.6 µM | OX1R-expressing cells, FRET antagonist read-out | 330,000 tested, 1.8% active; in the data active means inhibition mostly above about 38%, no sharp cut-off; inactive means mostly below about 40%;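 further: 0% = agonist challenge alone and 100% = reference antagonist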
# TAAR1 agonist: agonists of human TAAR1; Q96RJ0; CHO RD-HGA16 TAAR1, Fluo-8 calcium fluorescence; vehicle wells 0%, saturating PEA agonist 100%; activation, % at 3 µM; 360,000 tested, 0.99% active; AID 624467;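 active means activation above the mean activation of all test compounds in the run plus 3 SD, cut at about 38% in these data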
#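 Test system: RD-HGA16 (CHO) cells co-expressing Gα16 and hTAAR1 / Benchmarks: DMSO vehicle as 0%, PEA at EC100 as 100% / Repeats: no replicates (n 1) / Measure: % activation from peak over basal fluorescence ratio, DMSO-to-PEA scaled / Timing: 17-24 h plating, Fluo-8 75 min 37 °C, 30 min RT / Technique: kinetic Fluo-8 calcium fluorescence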
# An asterisk follows results filed as active; / = no result given. Compounds with a hit are over-represented: about 4.6% of the library has one in this group of screens.
SMILES,TAAR1 antag,CHO parental Ca,OX1R antag-1,GPR7 antag,OX1R antag-2,TAAR1 agonist
COc1ccc(NC(=O)CC2SC(=NCC3CCCO3)NC2=O)c([N+](=O)[O-])c1 (stereo unspecified),-14,-2,-21,-21,50*,3
Cc1onc(-c2c(F)cccc2Cl)c1C(=O)OCC(=O)N(C)c1ccccc1,8,/,/,/,/,7
CCCCCn1c(CNC(=O)c2cccs2)nc2ccccc21,0,22,7,-14,56*,0
COc1cc(C(=O)NNC(=S)NC(=O)c2ccc3c(c2)OCO3)cc(OC)c1OC,-30,-13,-33,5,17,44*
COC(=O)C1=C(C)N(Cc2ccccc2)C(=NCc2cc(OC)c(OC)c(OC)c2)N[C@H]1c1cccc(F)c1,/,-29,-34,11,25,/
CC(C)(C)OC(=O)N1CCC(C(=O)Nc2cccc(C(=O)NCCCc3ccccc3)c2)CC1,48,/,/,/,/,19
O=C(Nc1ccc(-c2nc3ccc(NC(=O)c4cccs4)cc3[nH]2)cc1)c1cccs1,61*,9,-7,6,29,5
O=C(O)C(Cc1ccccc1)N1C(=O)c2c(Cl)c(Cl)c(Cl)c(Cl)c2C1=O (stereo unspecified),-31,-14,-17,/,12,3
CC1(C(=O)Nc2ccc3c(c2)OCCO3)CCC(=O)N1C1CCN(Cc2ccccc2)CC1 (stereo unspecified),3,/,/,/,/,2
O=c1cc2c(c(-c3ccccc3)n1Cc1ccccc1)[C@@H](CCO)NC2,-7,/,/,/,/,2
CCC(CNc1cc(OC)cc2cccnc12)NC1CCCCC1 (stereo unspecified),-15,-30,-21,-11,58*,15
CC(=O)CC(=O)NC(=NC1CCCCC1)Nc1nc(C)cc(C)n1,-23,2,-7,21*,16,0
O=C(Nc1ccc(C(F)(F)F)cc1)C1CCN(c2cnccn2)CC1,-27,7,3,1,-5,1
O=C(Cc1cccs1)Nc1nnc(CCc2ccccc2)s1,-9,-12,-23,14*,-1,10
COc1ccc(C(=O)Nc2ccc(C(=O)c3ccccc3)cc2)cc1,27,18,4,/,24,12
Nc1c2c(nc3sc4c(c13)CCCC4)-c1ccccc1CC2,9,-10,-7,-4,72*,-3
CC1(C)CC(=O)C(C=NCC(N)=O)=C(O)C1,-13,-10,-6,-8,4,3
COc1cccc2cc(C(C)N(CCCN3CCOCC3)C(=S)Nc3cccc(C)c3C)oc12 (stereo unspecified),-48,-12,-16,8,11,39*
Cc1ccccc1C(=O)N(C)[C@H]1C[C@H]2c3[nH]c4c(-c5ccccc5)cccc4c3CCN2C(=O)[C@H]1[C@H](C)O,-2,/,/,/,/,6
Cc1cccc2cc(C#N)c(NCCNS(=O)(=O)c3ccccc3)nc12,-25,-16,18,4,58*,2
O=C(Nc1cccnc1)c1ccc([N+](=O)[O-])s1,3,-15,-5,/,53*,4
CC(c1ccco1)N(C(=O)c1ccccc1NS(=O)(=O)c1cc([N+](=O)[O-])ccc1Cl)c1ccccn1 (stereo unspecified),32,-16,-15,-5,72*,7
O=C(c1ccccc1)c1ccc2nc(-c3ccc(NC(=O)c4ccccc4Br)cc3)[nH]c2c1,68*,20,10,-1,14,12
CC1Cc2cc(-c3csc(NC(=O)Cc4ccccc4)n3)ccc2N1S(C)(=O)=O (stereo unspecified),54*,-6,3,16,18,8
CC(C)COc1ccc(/C(=N/O)c2ccccc2)cc1,13,33*,26,-7,6,11
SMILES,TAAR1 antag,CHO parental Ca,OX1R antag-1,GPR7 antag,OX1R antag-2,TAAR1 agonist
COC(=O)CC#C[C@H](C)[C@@H](NS(=O)(=O)c1ccc(C)cc1)C1CCCCC1,1,/,/,/,/,4
CCOC(=O)c1cccc(N2C(N)=NC(N)=NC2(C)C)c1,3,-1,7,16*,5,0
Nc1[nH]c(C(=O)c2ccc(Br)cc2)c(-c2ccccc2Cl)c1C(=O)NCCc1c[nH]c2ccccc12,6,/,/,/,/,9
CN(Cc1ccccc1)C(=O)Nc1c(Cl)cccc1Cl,-14,/,/,/,/,1
COc1ccc(NC(=O)C2(C)CCN2Cc2ccc(OC(F)(F)F)cc2)cc1OC (stereo unspecified),-3,/,/,/,/,3
CC(C)Oc1cccc(C(=O)C2CCCN(Cc3cnc(N4CCCC4)s3)C2)c1 (stereo unspecified),-26,-16,-44,-2,8,31
CCCNc1nc2nc3ccccn3c(=O)c2cc1C(=O)NCCN1CCOCC1,-2,-5,-7,-8,52*,0
C[C@@H]1NS(=O)(=O)c2c(F)cccc2O[C@@H]1c1ccccc1,8,/,/,/,/,-1
Cc1cc(NC(=O)c2ccc(Cl)c([N+](=O)[O-])c2)no1,-18,43*,-1,-12,32,1
CC(C)(C)c1cc(C(=O)NNc2cc(C(F)(F)F)ccc2Cl)n(Cc2ccccc2)n1,34,-7,4,-10,45*,9
Cc1ccc(S(=O)(=O)N2[C@@H](c3ccccc3)C(C(=O)O)=CC[C@H]2c2ccc(C(C)C)cc2)cc1,1,-18,-16,/,36,3
CC[C@H]1O[C@H](C)CC2=C1C(=O)OC(C)(C)O2,2,/,/,/,/,3
COc1ccc(NC(=O)c2cc(-c3ccc(F)cc3OC)n[nH]2)c(C)c1,40,/,/,/,/,5
CN1CCN(NC(=O)c2cc([N+](=O)[O-])cc([N+](=O)[O-])c2)CC1,-12,-9,-4,-13,71*,8
O=S(OCCN1CCOCC1)C(c1ccccc1)c1ccccc1 (stereo unspecified),4,/,/,/,/,1
c1ccc(COc2ccc(-c3sc(Nc4ccccc4)n[n+]3-c3ccccc3)cc2)cc1,/,0,-6,9,26,/
N#Cc1nc(COc2ccccc2)oc1N1CCCCCC1,-4,54*,-23,3,25,-2
Cc1cc(C)c(S(=O)(=O)c2ccccc2C)c(SCC(C)C)n1,-2,57*,27,-7,16,9
CC(Cc1ccccc1)NC(=O)CCNNC(=O)c1ccncc1 (stereo unspecified),-4,/,/,/,/,2
Cc1ccc(Cn2c(=N)c(C(=O)NCC3CCCO3)cc3c(=O)n4ccccc4nc32)cc1 (stereo unspecified),6,-8,-11,-2,56*,-4
O=C(COC(=O)c1cc2ccccc2cc1O)Nc1ccccc1F,25,16,10,/,18,26
